Activity calls are given as the source filed them. No cut-off for these calls is given here.
What was measured:
[1] = molecular target: T1, Amine oxidase [flavin-containing] A (Homo sapiens, UniProt P21397); assay: Inhibition of MAO-A (unknown origin) using p-tyramine as substrate preincubated for 15 mins followed by substrate addition and measured after 15 mins by Amplex red fluorescence based microplate reader assay
T1 sequence (P21397 whole entry): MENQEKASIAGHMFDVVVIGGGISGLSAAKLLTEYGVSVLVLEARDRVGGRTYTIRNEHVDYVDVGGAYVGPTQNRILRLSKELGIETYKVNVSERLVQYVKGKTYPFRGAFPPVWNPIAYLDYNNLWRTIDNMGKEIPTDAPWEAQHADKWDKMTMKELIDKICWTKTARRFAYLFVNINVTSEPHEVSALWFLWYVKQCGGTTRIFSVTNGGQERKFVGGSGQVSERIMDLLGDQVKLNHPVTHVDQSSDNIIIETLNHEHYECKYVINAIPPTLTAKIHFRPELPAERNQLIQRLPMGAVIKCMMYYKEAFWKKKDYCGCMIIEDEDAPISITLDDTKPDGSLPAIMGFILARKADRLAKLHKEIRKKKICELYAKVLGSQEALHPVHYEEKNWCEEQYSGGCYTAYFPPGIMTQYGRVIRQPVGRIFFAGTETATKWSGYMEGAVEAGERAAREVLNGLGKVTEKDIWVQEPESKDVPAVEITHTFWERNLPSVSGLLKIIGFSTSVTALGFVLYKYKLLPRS

[2] = Cytotoxicity against human SH-SY5Y cells assessed as reduction in cell growth measured after 48 hrs by MTT assay; format: toxicity, cell-based
Summary of the method: (§1)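 MTT assay: PC12, SH-SY5Y or L02 cells at 5.0 × 10^3 per well were grown for 24 h, treated with compound dilutions from 10 mM DMSO stocks, and cultured 48 h. MTT was then added for 4 h at 37 °C, formazan dissolved in DMSO, and absorbance read at 570 nm. Viability is relative to blank control; IC50 from three repeats. Media contained 10% FBS.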

Homo sapiens = species: Homo sapiens; assay: Selectivity index, ratio of IC50 for inhibition of MAO-B (unknown origin) to IC50 for inhibition of MAO-A (unknown origin)
Summary of the method: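 Amplex Red coupled assay. Test sample was preincubated with MAO-A or MAO-B at 37 °C for 15 min. p-Tyramine substrate working solution was added, with HRP converting the H2O2 formed to resorufin, for a further 15 min at 37 °C. Fluorescence read at Ex 545/Em 590 nm. […] SI = MAO-B IC50 / MAO-A IC50.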

[3] = Cytotoxicity against human L02 cells assessed as reduction in cell growth measured after 48 hrs by MTT assay; format: toxicity, cell-based; summary of the method: as §1
[4] = Inhibition of 5-HT2AR mRNA expression in zebra fish AB assessed as fold decrease in 2 delta delta CT level at 1 uM by RT-qPCR method relative to control; format: functional, Danio rerio
Summary of the method: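 Total RNA from zebrafish was extracted with Trizol and reverse-transcribed with MMLV. SYBR Green qPCR: 95 °C 2 min; 40 cycles of 95, 60 and 72 °C, 30 s each; then 72 °C for 5 min. 5-HT2AR was normalized to GAPDH by the 2^−ΔΔCT method; mean ± SD, n = 3.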

[5] = Cytotoxicity against rat PC-12 cells assessed as reduction in cell growth measured after 48 hrs by MTT assay; format: toxicity, cell-based; summary of the method: as §1
[6] = molecular target: T2, Amine oxidase [flavin-containing] B (Homo sapiens, UniProt P27338); assay: Inhibition of MAO-B (unknown origin) using p-tyramine as substrate preincubated for 15 mins followed by substrate addition and measured after 15 mins by Amplex red fluorescence based microplate reader assay
T2 sequence (P27338 whole entry): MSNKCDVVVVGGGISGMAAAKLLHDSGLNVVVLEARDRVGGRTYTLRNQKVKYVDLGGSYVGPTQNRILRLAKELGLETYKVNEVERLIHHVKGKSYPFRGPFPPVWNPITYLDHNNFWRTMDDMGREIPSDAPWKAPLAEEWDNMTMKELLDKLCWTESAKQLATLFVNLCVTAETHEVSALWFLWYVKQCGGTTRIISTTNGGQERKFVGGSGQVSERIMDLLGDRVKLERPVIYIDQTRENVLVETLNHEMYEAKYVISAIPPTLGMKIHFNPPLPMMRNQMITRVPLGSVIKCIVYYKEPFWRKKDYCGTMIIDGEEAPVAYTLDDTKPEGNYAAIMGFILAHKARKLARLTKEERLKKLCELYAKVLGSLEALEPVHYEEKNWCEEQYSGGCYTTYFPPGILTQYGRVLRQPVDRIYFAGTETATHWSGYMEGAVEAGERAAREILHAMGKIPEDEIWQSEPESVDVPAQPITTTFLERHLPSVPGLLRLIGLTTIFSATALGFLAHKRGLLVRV

Mus musculus [7] = assay: Antidepressant activity in reserpine-induced mouse assessed as downregulation of 5-HT2AR expression at 20 mg/kg pretreated with reserpine for 3 days followed by compound addition on day 4 to 10 by Western blot analysis; format: functional, organism-based; conditions: time 6.0 day
Summary of the method: (§2)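 ICR mice given reserpine 1 mg/kg i.p. for 3 consecutive days, then treated daily on days 4–10 (saline 10 mL/kg as vehicle control). Whole-brain protein quantified by BCA, diluted to 3 mg/mL, 10 μL run on 4–20% SDS-PAGE, transferred, blocked, primary antibody 4 °C overnight, secondary 1 h room temperature. Relative 5-HT1AR and 5-HT2AR levels, mean ± SD, n = 3.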

Mus musculus [8] = assay: Antidepressant activity in reserpine-induced mouse assessed as increase in 5-HT1AR expression at 20 mg/kg pretreated with reserpine for 3 days followed by compound addition on day 4 to 10 by Western blot analysis; format: functional, organism-based; conditions: time 6.0 day; summary of the method: as §2

Compound	IC50 [1] [µM]	IC50 at 48 h [2] [µM]	Ratio IC50 (Homo sapiens)	IC50 at 48 h [3] [µM]	fold change (FC) [4]	IC50 at 48 h [5] [µM]	IC50 [6] [µM]	Activity (Mus musculus [7])	Activity (Mus musculus [8])
O=C1c2ccccc2-c2nccc3cc(OCCCCN4CCN(c5ccccc5Cl)CC4)cc1c23	0.503	> 10	25.3	> 100	2.575	> 10	12.7		
O=C1c2ccccc2-c2nccc3cc(OCCCN4CCN(c5ccccc5)CC4)cc1c23	0.009	> 10	94.4	> 100	0.069	> 10	0.85		
O=C1c2ccccc2-c2nccc3cc(OCCCN4CCN(c5ccccc5Cl)CC4)cc1c23	0.361	> 10	41.9	> 100	1.886	> 10	15.1		
O=C1c2ccccc2-c2nccc3cc(OCCCCN4CCN(c5ccccc5F)CC4)cc1c23	0.008	> 10	186	> 100	0.048	> 10	1.49		
CNCCC(Oc1ccc(C(F)(F)F)cc1)c1ccccc1 (centres undefined)								Active	Active
O=C1c2ccccc2-c2nccc3cc(OCCCCN4CCN(c5cccc(Cl)c5Cl)CC4)cc1c23	0.072	> 10	30	> 100	0.578	> 10	2.16		
O=C1c2ccccc2-c2nccc3cc(OCCCCCN4CCN(c5cccc(Cl)c5Cl)CC4)cc1c23	0.006	> 10	148	> 100	0.049	> 10	0.89		
O=C1c2ccccc2-c2nccc3cc(OCCCN4CCN(c5cccc(Cl)c5Cl)CC4)cc1c23	0.011	> 10	139	> 100	0.055	> 10	1.53		
O=C1c2ccccc2-c2nccc3cc(OCCCCCN4CCN(c5ccccc5Cl)CC4)cc1c23	0.086	> 10	48.7	> 100	1.804	> 10	4.19		
O=C1c2ccccc2-c2nccc3cc(OCCCN4CCN(c5ccccc5F)CC4)cc1c23	0.005	> 10	202	> 100	0.038	> 10	1.01		
COc1ccccc1N1CCN(CCCCCOc2cc3c4c(nccc4c2)-c2ccccc2C3=O)CC1	0.014	> 10	98.6	> 100	0.142	> 10	1.38		
COc1ccccc1N1CCN(CCCCOc2cc3c4c(nccc4c2)-c2ccccc2C3=O)CC1	0.091	> 10	47	> 100	0.685	> 10	4.28		
COc1ccccc1N1CCN(CCCOc2cc3c4c(nccc4c2)-c2ccccc2C3=O)CC1	0.054	> 10	60.4	> 100	0.2	> 10	3.26		
O=C1c2ccccc2-c2nccc3cc(O)cc1c23	1.26		18.6		2.675		23.5		
O=C1c2ccccc2-c2nccc3cc(OCCCCCN4CCN(c5ccccc5)CC4)cc1c23	0.009	> 10	162	> 100	0.06	> 10	1.46		
O=C1c2ccccc2-c2nccc3cc(OCCCCN4CCN(c5ccccc5)CC4)cc1c23	0.049	> 10	69.8	> 100	1.341	> 10	3.42		

From ChEMBL document CHEMBL5108057, “Development of MAO-A and 5-HT2AR Dual Inhibitors with Improved Antidepressant Activity” (J Med Chem, 2022)
